Laboratory results reported in ChEMBL document CHEMBL4715728, “New bifunctional antioxidant/σ1 agonist ligands: Preliminary chemico-physical and biological evaluation” (Bioorg Med Chem, 2016).
Activity calls are given as the source filed them. The rule behind the calls is not given here.

How the values were obtained:
[1] = Cytotoxicity against Sprague-Dawley rat Cerebral cortex neuron assessed as cell viability at 10 uM incubated for 24 hrs by MTT assay relative to control; assay type: tissue-based; details: cerebral cortex neurons, read-out: Activity
In short: (§1)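 Primary fetal rat cortical neurons, matured 8 days, treated 24 h at 37 °C with compound (0.1–100 µM; 0.5% DMSO or water vehicle). MTT 0.7 mg/ml was then added for 30 min at 37 °C, and formazan was extracted with isopropanol/formic acid (95:5) and read at 560 nm. Untreated control was set as 100% viability. Four independent experiments.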

[2] = Cytotoxicity against Sprague-Dawley rat Cerebral cortex neuron assessed as LDH activity at 10 uM incubated for 24 hrs by LDH assay; assay type: tissue-based
In short: (§2)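 Primary fetal rat cortical neurons, matured 8 days on poly-D-lysine, exposed 24 h at 37 °C to compound (0.1–100 µM; DMSO 0.5% or water vehicle). LDH released into 100 µl culture medium was measured by kit as the rate of NAD+ reduction (absorbance increase at 490 nm). Positive control was mitomycin C. Four independent experiments.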

[3] = Antioxidant activity in Sprague-Dawley rat Cerebral cortex neuron assessed as total oxidative stress level by measuring H2O2 equivalents at 10 uM after 24 hrs (reference value: 2.3 +/- 0.3 umol/L); assay type: functional
In short: (§3)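 Primary cerebral cortex neurons from rat fetuses, grown on poly-D-lysine in neurobasal medium with fetal calf serum (5% CO2, 37 °C), tested after 8 days in culture. Compounds in DMSO (0.5%) or sterile water were added and incubated 24 h at 37 °C. Cells were washed in ice-cold PBS and homogenized in 0.9% saline. Intracellular TAC (Trolox equiv.) and TOS (H2O2 equiv.) were read by kit. Ascorbic acid 10 µM (TAC) and H2O2 25 µM (TOS) served as positive controls. Four independent experiments.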

[4] = Antioxidant activity in Sprague-Dawley rat Cerebral cortex neuron assessed as total oxidative stress level by measuring H2O2 equivalents at 1 uM after 24 hrs (reference value: 2.3 +/- 0.3 umol/L); assay type: functional; in short: as §3
[5] = Cytotoxicity against Sprague-Dawley rat Cerebral cortex neuron assessed as LDH activity at 50 uM incubated for 24 hrs by LDH assay (reference value: […]); assay type: tissue-based; in short: as §2
[6] = Antioxidant activity in Sprague-Dawley rat Cerebral cortex neuron assessed as total oxidative stress level by measuring H2O2 equivalents at 100 uM after 24 hrs (reference value: 2.3 +/- 0.3 umol/L); assay type: functional; in short: as §3
[7] = target: Sigma non-opioid intracellular receptor 1 (Cavia porcellus, UniProt Q60492); test: Displacement of [3H]-(+)-pentazocine from sigma1 receptor in guinea pig brain membrane incubated for 150 mins by liquid scintillation counting method; assay type: cell membranes
In short: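 Guinea pig brain membranes (500 µg protein) in 50 mM Tris-HCl pH 7.4 with 3 nM [3H]-(+)-pentazocine. […] Incubated 150 min at 37 °C, then filtered on PEI-soaked GF/B filters and counted by scintillation. Ki obtained by EBDA/LIGAND; three determinations.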

[8] = Cytotoxicity against Sprague-Dawley rat Cerebral cortex neuron assessed as LDH activity at 25 uM incubated for 24 hrs by LDH assay (reference value: […]); assay type: tissue-based; in short: as §2
[9] = Antioxidant activity in Sprague-Dawley rat Cerebral cortex neuron assessed as total antioxidant capacity by measuring trolox equivalents at 10 uM after 24 hrs; assay type: functional; in short: as §3
[10] = organism: Cavia porcellus; test: Selectivity ratio of Ki for displacement of [3H]-DTG from sigma2 receptor in guinea pig brain membrane to Ki for displacement of [3H]-(+)-pentazocine from sigma1 receptor in guinea pig brain membrane; assay type: cell membranes
[11] = Cytotoxicity against Sprague-Dawley rat Cerebral cortex neuron assessed as LDH activity at 100 uM incubated for 24 hrs by LDH assay (reference value: […]); assay type: tissue-based; in short: as §2
[12] = test system: Mus musculus; test: In vivo agonist activity at sigma 1 receptor in Swiss […] mouse assessed as modulation of morphine-induced analgesic effect by measuring tail flick latency at 1 mg/kg, ip measured after 90 mins by radiant heat tail-flick method; assay type: functional, organism-based
[13] = Antioxidant activity in Sprague-Dawley rat Cerebral cortex neuron assessed as total antioxidant capacity by measuring trolox equivalents at 1 uM after 24 hrs; assay type: functional; in short: as §3
[14] = Displacement of [3H]-DTG from Sigma 2 receptor in guinea pig brain membrane incubated for 120 mins in presence of sigma1 blocker (+)-SKF-10047 by liquid scintillation counting method; assay type: cell membranes, Cavia porcellus
[15] = Cytotoxicity against rat Sprague-Dawley Cerebral cortex neuron assessed as cell viability at 50 uM incubated for 24 hrs by MTT assay relative to control; assay type: tissue-based; details: cerebral cortex neurons, read-out: Activity; in short: as §1
[16] = Antioxidant activity in Sprague-Dawley rat Cerebral cortex neuron assessed as total oxidative stress level by measuring H2O2 equivalents at 0.1 uM after 24 hrs (reference value: 2.3 +/- 0.3 umol/L); assay type: functional; in short: as §3
[17] = Cytotoxicity against Sprague-Dawley rat Cerebral cortex neuron assessed as cell viability at 100 uM incubated for 24 hrs by MTT assay relative to control; assay type: tissue-based; details: cerebral cortex neurons, read-out: Activity; in short: as §1
[18] = test system: Mus musculus; test: In vivo agonist activity at sigma 1 receptor in Swiss […] mouse assessed as modulation of morphine-induced analgesic effect by measuring tail flick latency at 1 mg/kg, ip preincubated for 45 mins followed by morphine treatment after 90 mins by radiant heat tail-flick method; assay type: functional, organism-based; details: time 135.0 min
[19] = Cytotoxicity against Sprague-Dawley rat Cerebral cortex neuron assessed as cell viability at 25 uM incubated for 24 hrs by MTT assay relative to control; assay type: tissue-based; details: cerebral cortex neurons, read-out: Activity; in short: as §1
[20] = Antioxidant activity in Sprague-Dawley rat Cerebral cortex neuron assessed as total antioxidant capacity by measuring trolox equivalents at 50 uM after 24 hrs; assay type: functional; in short: as §3
[21] = Antioxidant activity in Sprague-Dawley rat Cerebral cortex neuron assessed as total oxidative stress level by measuring H2O2 equivalents at 25 uM after 24 hrs (reference value: 2.3 +/- 0.3 umol/L); assay type: functional; in short: as §3
[22] = Cytotoxicity against Sprague-Dawley rat Cerebral cortex neuron assessed as LDH activity at 1 uM incubated for 24 hrs by LDH assay (reference value: […]); assay type: tissue-based; in short: as §2
[23] = Antioxidant activity in Sprague-Dawley rat Cerebral cortex neuron assessed as total antioxidant capacity by measuring trolox equivalents at 100 uM after 24 hrs; assay type: functional; in short: as §3
[24] = Cytotoxicity against Sprague-Dawley rat Cerebral cortex neuron assessed as LDH activity at 0.1 uM incubated for 24 hrs by LDH assay (reference value: […]); assay type: tissue-based; in short: as §2
[25] = Antioxidant activity in Sprague-Dawley rat Cerebral cortex neuron assessed as total antioxidant capacity by measuring trolox equivalents at 0.1 uM after 24 hrs; assay type: functional; in short: as §3
[26] = Cytotoxicity against Sprague-Dawley rat Cerebral cortex neuron assessed as cell viability at 0.1 uM incubated for 24 hrs by MTT assay relative to control; assay type: tissue-based; details: cerebral cortex neurons, read-out: Activity; in short: as §1
[27] = Antioxidant activity in Sprague-Dawley rat Cerebral cortex neuron assessed as total oxidative stress level by measuring H2O2 equivalents at 50 uM after 24 hrs (reference value: 2.3 +/- 0.3 umol/L); assay type: functional; in short: as §3
[28] = Cytotoxicity against Sprague-Dawley rat Cerebral cortex neuron assessed as cell viability at 1 uM incubated for 24 hrs by MTT assay relative to control; assay type: tissue-based; details: cerebral cortex neurons, read-out: Activity; in short: as §1
[29] = Antioxidant activity in Sprague-Dawley rat Cerebral cortex neuron assessed as total antioxidant capacity by measuring trolox equivalents at 25 uM after 24 hrs; assay type: functional; in short: as §3

Sequence of Sigma non-opioid intracellular receptor 1 (Q60492 whole entry): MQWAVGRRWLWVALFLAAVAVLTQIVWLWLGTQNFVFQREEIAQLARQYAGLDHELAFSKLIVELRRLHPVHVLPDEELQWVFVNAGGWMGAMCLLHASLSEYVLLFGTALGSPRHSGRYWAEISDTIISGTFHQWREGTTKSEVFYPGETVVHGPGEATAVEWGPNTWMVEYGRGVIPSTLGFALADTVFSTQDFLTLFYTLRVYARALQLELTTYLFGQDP

Structure (SMILES) | viability at 24 h, 10 µM [1] [%] | Activity [2] [mU/ml] | Activity [3] [µmol/L] | Activity [4] [µmol/L] | Activity [5] [mU/ml] | Activity [6] [µmol/L] | Activity [8] [mU/ml] | TAC [9] [mmol/L] | Activity [11] [mU/ml] | TAC [13] [mmol/L] | viability at 24 h, 50 µM [15] [%] | Activity [16] [µmol/L] | viability at 24 h, 100 µM [17] [%] | viability at 24 h, 25 µM [19] [%] | TAC [20] [mmol/L] | Activity [21] [µmol/L] | Activity [22] [mU/ml] | TAC [23] [mmol/L] | Activity [24] [mU/ml] | TAC [25] [mmol/L] | other results
CO[C@@]12[C@H](COC(N)=O)C3=C(C(=O)C(C)=C(N)C3=O)N1C[C@@H]1N[C@@H]12 [MITOMYCIN] | 46.1 | 2.23 | – | – | – | – | – | – | – | – | – | – | – | – | – | – | – | – | – | – | –
O=C(CCCC[C@@H]1CCSS1)OC1CCN(Cc2ccccc2)CC1 | 96.4 | 0.3 | 0.4 | 0.4 | 0.34 | 0.5 | 0.32 | 10.9 | 0.32 | 10.7 | 97.4 | 0.4 | 96.2 | 96.6 | 10.9 | 0.5 | 0.28 | 11 | 0.3 | 10.9 | Ki [7]: 0.0177 µM; Ratio Ki [10]: 106; Activity [12]: inactive; Ki [14]: 1.87 µM; Activity [18]: Active; viability at 24 h, 0.1 µM [26]: 100%; Activity [27]: 0.5 µmol/L; viability at 24 h, 1 µM [28]: 98.7%; TAC [29]: 11.3 mmol/L
O=C(CCCC[C@@H]1CCSS1)N1CCN(Cc2ccccc2)CC1 | 96.5 | 0.32 | 0.4 | 0.5 | 0.3 | 0.5 | 0.3 | 10.8 | 0.32 | 10.5 | 95.7 | 0.5 | 95.8 | 96.6 | 12.8 | 0.4 | 0.32 | 11.2 | 0.3 | 10.2 | Ki [7]: 0.0061 µM; Ratio Ki [10]: 204; Ki [14]: 1.25 µM; viability at 24 h, 0.1 µM [26]: 98.5%; Activity [27]: 0.4 µmol/L; viability at 24 h, 1 µM [28]: 98.7%; TAC [29]: 13 mmol/L
O=C(O)CCCC[C@@H]1CCSS1 [THIOCTIC ACID] | 98.1 | 0.28 | 0.4 | 0.5 | 0.29 | 0.5 | 0.27 | 10.9 | 0.29 | 10.5 | 96.4 | 0.4 | 95.9 | 97.2 | 12.1 | 0.4 | 0.28 | 13.5 | 0.27 | 10.7 | viability at 24 h, 0.1 µM [26]: 98.6%; Activity [27]: 0.5 µmol/L; viability at 24 h, 1 µM [28]: 97.9%; TAC [29]: 11.2 mmol/L
O=C1O[C@H]([C@@H](O)CO)C(O)=C1O [ASCORBIC ACID] | – | – | – | – | – | – | – | 26.9 | – | – | – | – | – | – | – | – | – | – | – | – | –
